The subject of assay [1] is MV4-11. Put plainly: Induction of apoptosis in human MV4-11 cells assessed as viable cells at 10 x GI50 concentration incubated for 24 hrs by annexin V-FITC and propidium iodide staining based flow cytometry (reference value: 84.68 %). Type of assay: functional.
For assay [2], the system named is MV4-11. Briefly: Induction of apoptosis in human MV4-11 cells assessed as late apoptotic cells at 10 x GI50 concentration incubated for 24 hrs by annexin V-FITC and propidium iodide staining based flow cytometry (reference value: 12.45 %). It counts as functional. (In flow cytometry, cells or beads pass a laser one at a time.)
For assay [3], the target named is T1, Receptor-type tyrosine-protein kinase FLT3 (Homo sapiens, UniProt P36888).
T1 sequence (P36888 whole entry): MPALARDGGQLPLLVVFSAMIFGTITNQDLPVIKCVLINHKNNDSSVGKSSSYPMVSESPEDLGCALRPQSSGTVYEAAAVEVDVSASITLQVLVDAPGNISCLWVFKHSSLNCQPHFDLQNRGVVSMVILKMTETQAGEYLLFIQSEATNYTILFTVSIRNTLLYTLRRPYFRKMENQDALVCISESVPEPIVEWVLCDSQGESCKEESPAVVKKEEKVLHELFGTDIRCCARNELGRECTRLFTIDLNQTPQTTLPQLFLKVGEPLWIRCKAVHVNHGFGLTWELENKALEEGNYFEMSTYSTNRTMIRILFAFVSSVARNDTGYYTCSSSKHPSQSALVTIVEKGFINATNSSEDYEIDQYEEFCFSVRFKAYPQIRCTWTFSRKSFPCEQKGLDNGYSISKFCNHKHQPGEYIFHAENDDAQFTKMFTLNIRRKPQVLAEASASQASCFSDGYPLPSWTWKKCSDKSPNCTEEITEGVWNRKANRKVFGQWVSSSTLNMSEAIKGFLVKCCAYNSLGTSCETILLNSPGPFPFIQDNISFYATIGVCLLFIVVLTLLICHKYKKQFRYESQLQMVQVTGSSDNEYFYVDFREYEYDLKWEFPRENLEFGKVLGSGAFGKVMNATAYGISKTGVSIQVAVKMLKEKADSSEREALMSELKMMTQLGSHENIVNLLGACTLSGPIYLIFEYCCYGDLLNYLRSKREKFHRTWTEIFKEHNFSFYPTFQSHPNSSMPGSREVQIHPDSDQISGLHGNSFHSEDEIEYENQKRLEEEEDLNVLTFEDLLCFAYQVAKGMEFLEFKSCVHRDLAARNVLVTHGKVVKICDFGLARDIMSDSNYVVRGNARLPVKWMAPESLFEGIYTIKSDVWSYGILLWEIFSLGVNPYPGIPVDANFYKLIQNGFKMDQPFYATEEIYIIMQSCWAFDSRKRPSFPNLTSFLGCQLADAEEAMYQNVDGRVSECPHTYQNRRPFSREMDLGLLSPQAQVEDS
Briefly: Inhibition of wild type FLT3 (unknown origin) using Glu/Tyr peptide substrate incubated for 120 mins measured after 40 mins incubation under dark by ADP-glo based luminescence assay. A digest of the protocol:
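In-house ADP-Glo assay with poly(Glu,Tyr) 4:1 substrate in 40 mM Tris pH 7.5, 20 mM MgCl2, 50 µM DTT, 0.1 mg/mL BSA. Kinase at 20 nM. ADP-Glo reagent 40 min in the dark, detection reagent 30–40 min, then luminescence. Ki was derived from IC50 by Cheng-Prusoff.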

For assay [4], the system named is U-937. Put plainly: Induction of apoptosis in human U937 cells assessed as late apoptotic cells at 20 x GI50 concentration incubated for 48 hrs by annexin V-FITC staining based flow cytometry (reference value: 9.82 %). It counts as functional.
Assay [5] has as its target Receptor-type tyrosine-protein kinase FLT3 (Homo sapiens, UniProt P36888, D835Y). Put plainly: Inhibition of FLT3 D835Y mutant (unknown origin) incubated for 120 mins by ADP-glo based luminescence assay.
Assay [6] has as its system MV4-11. Briefly: Induction of apoptosis in human MV4-11 cells assessed as early apoptotic cells at 20 x GI50 concentration incubated for 48 hrs by annexin V-FITC and propidium iodide staining based flow cytometry (reference value: 1.08 %). Type of assay: functional.
The nature of assay [7]: Inhibition of FLT3 Y591-V592insVDFREYEYD mutant (unknown origin) incubated for 120 mins by ADP-glo based luminescence assay. Set-up: species or system Homo sapiens. A general note: In ADP-Glo the light output rises with the ADP produced.
For assay [8], the system named is MV4-11. Put plainly: Induction of apoptosis in human MV4-11 cells assessed as late apoptotic cells at 5 x GI50 concentration incubated for 24 hrs by annexin V-FITC and propidium iodide staining based flow cytometry (reference value: 12.45 %). It counts as functional.
Assay [9] concerns U-937. Put plainly: Induction of apoptosis in human U937 cells assessed as viable cells at 5 x GI50 concentration incubated for 24 hrs by annexin V-FITC and propidium iodide staining based flow cytometry (reference value: 86.80 %). It counts as functional.
The test system of assay [10] is U-937. Briefly: Induction of apoptosis in human U937 cells assessed as early apoptotic cells at 20 x GI50 concentration incubated for 24 hrs by annexin V-FITC and propidium iodide staining based flow cytometry (reference value: 1.81 %). It counts as functional.
For assay [11], the system named is MV4-11. Briefly: Induction of apoptosis in human MV4-11 cells assessed as late apoptotic cells at 5 x GI50 concentration incubated for 48 hrs by annexin V-FITC and propidium iodide staining based flow cytometry (reference value: 6.59 %). Type of assay: functional.
For assay [12], the system named is U-937. Put plainly: Induction of apoptosis in human U937 cells assessed as late apoptotic cells at 1 x GI50 concentration incubated for 24 hrs by annexin V-FITC and propidium iodide staining based flow cytometry (reference value: 10.30 %). Type of assay: functional.
Assay [13] deals with MV4-11. Put plainly: Induction of apoptosis in human MV4-11 cells assessed as early apoptotic cells at 1 x GI50 concentration incubated for 24 hrs by annexin V-FITC and propidium iodide staining based flow cytometry (reference value: 2.12 %). It counts as functional.
Assay [14] has as its target Receptor-type tyrosine-protein kinase FLT3 (Homo sapiens, UniProt P36888, ITD). Put plainly: Inhibition of FLT3 ITD mutant (unknown origin) using Glu/Tyr peptide substrate incubated for 80 mins measured after 40 mins incubation under dark by ADP-glo based luminescence assay.
For assay [15], the system named is U-937. Briefly: Induction of apoptosis in human U937 cells assessed as viable cells at 10 x GI50 concentration incubated for 48 hrs by annexin V-FITC staining based flow cytometry (reference value: 86.25 %). Type of assay: functional.
Assay [16] deals with MV4-11. Put plainly: Induction of apoptosis in human MV4-11 cells assessed as early apoptotic cells at 1 x GI50 concentration incubated for 48 hrs by annexin V-FITC and propidium iodide staining based flow cytometry (reference value: 1.08 %). It counts as functional.
Assay [17] deals with U-937. Briefly: Induction of apoptosis in human U937 cells assessed as late apoptotic cells at 10 x GI50 concentration incubated for 24 hrs by annexin V-FITC and propidium iodide staining based flow cytometry (reference value: 10.30 %). Type of assay: functional.
For the next assay, the system named is K562. Briefly: Antiproliferative activity against human K562 cells harboring FLT3 knockout gene assessed as reduction in cell viability after 72 hrs by resazurin assay. It counts as functional. Put shortly: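 Cells seeded and pre-incubated 24 h at 37 °C, 5% CO2, then given a five-fold dilution series of compound (from 10 mM DMSO stock) in medium, in triplicate. Resazurin added after 72 h exposure, 4 h in dark at 37 °C. Fluorescence read at 570/585 nm, normalised to DMSO vehicle. GI50 by non-linear regression; mean ± SD of at least two replicates.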
Background: Resazurin is reduced to fluorescent resorufin, in cell work by metabolically active cells.

Take `CC(=O)N1CCN(c2ccc(Nc3nccc(-c4cn(C)c5ncccc45)n3)cc2)CC1`: the Activity with MV4-11 [1] is given as 75%; with MV4-11 [2], 20.33%; in the assay on U-937 [4], 14.5%; in the assay on MV4-11 [6], 2.17%; with MV4-11 [8], 16.42%; in the assay on U-937 [9] it was 86.36%. Moreover, the Activity with U-937 [10] was found to be 2.63%; with MV4-11 [11], 9.25%; in the assay with U-937 [12], 7.98%; in the assay on MV4-11 [13], 2.16%; in the assay with U-937 [15], 83.36%; in the assay with MV4-11 [16] it was 2.99%. For the same compound, the Activity in the assay with U-937 [17] is listed as 10.31%. For the same compound, the inhibition constant Ki (as a rule, a measure of affinity in units of concentration, obtained from inhibition or displacement) in [3] was found to be 9 nM; in assay [5] it was 47 nM; in assay [7], 185 nM; in [14], 2 nM. Further, the GI50 (commonly the concentration at which growth is held to half of that of the control) in the assay on K562 was greater than 10000 nM.

The values above are taken from ChEMBL document CHEMBL4813946, “Discovery of novel 4-azaaryl-N-phenylpyrimidin-2-amine derivatives as potent and selective FLT3 inhibitors for acute myeloid leukaemia with FLT3 mutations” (Eur J Med Chem, 2021).
